Source: publication PMC5221563 (Molecular cancer therapeutics, 2016)
Where two headings read alike, the source gives them in different places.

Assays:
MiaPaCa-2 cells [1] = assay: Clonogenic assay, combination treatment; assay type: cell-based, human; details: MiaPaCa-2, combination with gemcitabine or oxaliplatin
Summary of the method: (§1)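 Cells were seeded at 50,000 per well in six-well plates and allowed to attach for 24 hrs. They were then exposed for 72 hrs to test compound, gemcitabine, oxaliplatin or a combination. Afterwards, 1,000 cells per condition were re-seeded in 100 mm dishes and grown. Colonies were stained, counted and photographed.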

L3.6pl PDAC tumors = assay: L3.6pl subcutaneous xenograft; assay type: in vivo
Summary of the method: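 Four-week-old female ICR-SCID mice: 10 per group were trocared bilaterally s.c. with ~50 mg L3.6pl tumor fragments, then randomised. Treatment was diluent or test compound 140 mg/kg i.v., 5 times per week for 4 weeks. At day 21 the control arm got 140 mg/kg i.v. once daily, 5 days a week, for one more week. Tumor weight, body weight and side effects were tracked; excised tumors were H&E stained.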

AsPC-1 tumors = assay: AsPC-1 subcutaneous xenograft; assay type: in vivo, ICR-SCID mice; details: KPT-9274 single agent, p < 0.05
L3.6pl cells [2] = assay: Annexin V FITC apoptosis, combination treatment; assay type: cell-based; details: combination with gemcitabine or oxaliplatin, 96 hrs
Summary of the method: (§2)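 Human PDAC cells plated at 50,000 per well in six-well plates. After 24 hrs, exposed for 96 hrs to test compound, gemcitabine, oxaliplatin, or test compound plus either drug. Cells trypsinized; equal numbers stained with Annexin V FITC and propidium iodide per kit protocol. Analysed by flow cytometry.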

[3] = molecular target: PAK4-vimentin interaction (Homo sapiens, UniProt O96013); assay: Co-immunoprecipitation of PAK4 and vimentin; assay type: cell-based; details: vs control treatment
Summary of the method: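 Lysates (200 micro gram protein) from control or test-compound-treated cells were immunoprecipitated with PAK4 or vimentin antibodies. The immunoprecipitates were resolved on a 10% gel, western blotted and probed with anti-PAK4 or anti-vimentin antibodies, with loading and internal controls. Two independent experiments were run.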

MiaPaCa-2 cells [4] = assay: Annexin V FITC apoptosis, combination treatment; assay type: cell-based, human; details: MiaPaCa-2, combination with gemcitabine or oxaliplatin, 96 hrs
Summary of the method: as §2

L3.6pl cells [5] = assay: MTT isobologram synergy analysis; assay type: cell-based; details: 72 hrs
Summary of the method: (§3)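 Cells at 5,000 per well in 96-well plates were treated after 24 hrs with test compound (60, 120 or 180 nM), a chemotherapy partner, or both for 72 hrs. The MTT read-out used 5 mg/mL reagent for 2 hrs, formazan dissolved in DMSO and absorbance at 595 nm. Mean absorbance went into isobologram analysis, and the combination index was calculated.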

[6] = system: PAK4, p-PAK4, cyclin D1, p-PAK2 in MiaPaCa-2 cells; assay: Western blot of PAK4 and related signaling; assay type: cell-based, human
Summary of the method: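 MiaPaCa-2 cells (1×10^6 per 100 mm dish, ~50% confluent) were exposed to test compound for 72 hrs. Protein was extracted and western blotted, and blots were probed for p-PAK4 and p-PAK2 with β-actin as the loading control. Blots are representative of two independent experiments.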

[7] = system: PARP cleavage in MiaPaCa-2 cells; assay: Western blot for PARP cleavage; assay type: cell-based, human; details: 72 hrs
Summary of the method: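 1×10^6 MiaPaCa-2 cells were grown overnight in 100 mm dishes to ~50% confluence. They were exposed to the indicated test compound concentrations for 72 hrs. Protein was extracted, separated by SDS-PAGE and western blotted with a PARP antibody, using β-actin as the loading control.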

MiaPaCa-2 cells [8] = assay: MTT isobologram synergy analysis; assay type: cell-based, human; details: MiaPaCa-2, KPT-9274 (60, 120 or 180 nM) with oxaliplatin (2, 4 or 8 μM), 72 hrs
Summary of the method: as §3

Tolerability in mice = assay type: in vivo; details: 200 mg/kg daily administered either intravenously or orally
[9] = system: p-PAK4 and group I PAKs in DU-145 prostate cancer cell line; assay: PAK isoform phosphorylation in DU-145 cells; assay type: cell-based; details: sub-IC50 amount
multi-drug transporters [10] = assay: Multi-drug transporter substrate status; assay type: in vitro ADME; details: data not shown
L3.6pl cells [11] = assay: Clonogenic assay, combination treatment; assay type: cell-based; details: combination with gemcitabine or oxaliplatin
Summary of the method: as §1

[12] = system: CD44+/CD133+/EpCAM+ MiaPaCa-2 CSC tumors; assay: MiaPaCa-2 CSC subcutaneous xenograft; assay type: in vivo, ICR-SCID mice
Summary of the method: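 CD44+/CD133+/EpCAM+ MiaPaCa-2 cells, isolated by FACS, were kept in serum-free sphere medium (1:1 DMEM/F-12K with B27 and N2). 1×10^6 cells were implanted subcutaneously on both flanks of 4-week-old female ICR-SCID mice. Growth was confirmed in one mouse after 2–3 weeks. Tumor-bearing mice were then randomized into 2 groups of 6: vehicle control or treatment.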

multi-drug transporters [13] = details: cited from earlier work
[14] = clinical trial NCT00932126; cited from earlier work
PAK4 = PAK4 (Homo sapiens, UniProt O96013); details: cited from earlier work
[15] = 140 mg/kg IV, 5 days per week, SCID mice

Chain of PAK4-vimentin interaction (O96013 whole entry): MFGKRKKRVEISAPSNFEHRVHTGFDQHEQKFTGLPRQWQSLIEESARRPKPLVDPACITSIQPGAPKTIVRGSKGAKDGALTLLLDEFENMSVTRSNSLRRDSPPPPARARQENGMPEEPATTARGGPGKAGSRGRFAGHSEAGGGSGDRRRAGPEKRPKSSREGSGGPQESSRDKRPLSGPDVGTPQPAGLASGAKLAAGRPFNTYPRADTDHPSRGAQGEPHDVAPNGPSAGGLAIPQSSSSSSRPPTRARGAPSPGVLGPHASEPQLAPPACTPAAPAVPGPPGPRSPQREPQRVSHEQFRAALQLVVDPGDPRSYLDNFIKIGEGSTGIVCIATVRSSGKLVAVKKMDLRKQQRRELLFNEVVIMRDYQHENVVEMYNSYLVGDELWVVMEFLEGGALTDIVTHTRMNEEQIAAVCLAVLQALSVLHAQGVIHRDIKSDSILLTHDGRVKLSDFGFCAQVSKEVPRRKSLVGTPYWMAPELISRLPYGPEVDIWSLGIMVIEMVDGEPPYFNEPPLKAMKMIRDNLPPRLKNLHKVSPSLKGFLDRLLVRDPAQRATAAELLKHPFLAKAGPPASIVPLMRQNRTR
Chain of PAK4 (O96013 whole entry): as above

Nc1ccc(/C=C/C(=O)NCc2cc3cc(-c4ccc(C(=O)N5CCC(F)(F)CC5)cc4)cc(-c4ccc(F)cc4)c3o2)cn1 [KPT-9274]
colony formation, combination vs single agents alone (MiaPaCa-2 cells [1]): inhibition of colony formation | effect on large established tumors (control group, mean tumor 1500 mg) (L3.6pl PDAC tumors; 140 mg/kg IV per day from day 21, 3 doses): regress large established tumors | anti-tumor activity on L3.6pl tumors (L3.6pl PDAC tumors; [15]): completely eliminated | outward signs of toxicity, body weight loss (L3.6pl PDAC tumors; [15]): did not see any outward signs of toxicity, body weight loss | tumor growth, AsPC-1 xenograft (AsPC-1 tumors): statistically significant inhibition of tumor growth | apoptosis, combination vs either single agent alone (L3.6pl cells [2]): statistically significant enhancement in apoptosis | PAK4-vimentin interaction (co-immunoprecipitation) [3]: disruption of PAK4-vimentin interaction | apoptosis, combination vs either single agent alone (MiaPaCa-2 cells [4]): statistically significant enhancement in apoptosis | combination index (CI) (L3.6pl cells [5]; KPT-9274 (60, 120 or 180 nM) with gemcitabine (10, 20 or 40 nM)): < 1 | combination index (CI) (L3.6pl cells [5]; KPT-9274 (60, 120 or 180 nM) with oxaliplatin (2, 4 or 8 μM)): < 1 | p-PAK2 level (western blot) [6]: without effecting | p-PAK4 level (western blot) [6]: reduced | PARP cleavage (western blot) [7]: significant PARP cleavage | combination index (CI) (MiaPaCa-2 cells [8]): < 1 | tolerability in mice (Tolerability in mice): well tolerated | p-PAK4 versus group I PAKs [9]: selective inhibition of p-PAK4 sparing other group I PAKs | substrate of the multi-drug transporters (multi-drug transporters [10]): not a substrate of the multi-drug transporters | colony formation, combination vs single agents alone (L3.6pl cells [11]): inhibition of colony formation | suppression of CSC tumors ([12]; 140 mg/kg once daily i.v.): almost complete suppression of CSC tumors

Cc1nc(Nc2n[nH]c3c2CN(C(=O)N[C@H](CN(C)C)c2ccccc2)C3(C)C)c2sccc2n1 [PF-03758309]
substrate of the multi-drug transporters (multi-drug transporters [13]): substrate of the multi-drug transporters | human bioavailability [14]: < 1%

Nc1ccn([C@@H]2O[C@H](CO)[C@@H](O)C2(F)F)c(=O)n1 [gemcitabine, reference compound]
response of CSC tumors ([12]; 50 mg/kg i.p.): do not respond

COc1nc(NCCc2c[nH]c3ccccc23)nc(Nc2ccc3[nH]ncc3c2)n1 [KY-04031]
binding affinity towards PAK4 (PAK4): very low binding affinity
